From PubChem BioAssay
A selection: hits, their analogues and other compounds. The true share with any hit is near 2.3%.
TRPC4 agonist: opens the mouse TRPC4 cation channel | HEK293 TRPC4beta/mu-opioid, Fluo4 calcium fluorescence; active compounds read high | Q9QUQ5 | 310,000 compounds, 0.49% hits | B-score at 10 µM;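 active = B-score above 5 SD of library B-scores, and initial fluorescence ratio not above library mean plus 5 SD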;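 note: positive B-score marks a calcium rise read as TRPC4 activation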
Target sequence (Q9QUQ5 whole entry, looked up): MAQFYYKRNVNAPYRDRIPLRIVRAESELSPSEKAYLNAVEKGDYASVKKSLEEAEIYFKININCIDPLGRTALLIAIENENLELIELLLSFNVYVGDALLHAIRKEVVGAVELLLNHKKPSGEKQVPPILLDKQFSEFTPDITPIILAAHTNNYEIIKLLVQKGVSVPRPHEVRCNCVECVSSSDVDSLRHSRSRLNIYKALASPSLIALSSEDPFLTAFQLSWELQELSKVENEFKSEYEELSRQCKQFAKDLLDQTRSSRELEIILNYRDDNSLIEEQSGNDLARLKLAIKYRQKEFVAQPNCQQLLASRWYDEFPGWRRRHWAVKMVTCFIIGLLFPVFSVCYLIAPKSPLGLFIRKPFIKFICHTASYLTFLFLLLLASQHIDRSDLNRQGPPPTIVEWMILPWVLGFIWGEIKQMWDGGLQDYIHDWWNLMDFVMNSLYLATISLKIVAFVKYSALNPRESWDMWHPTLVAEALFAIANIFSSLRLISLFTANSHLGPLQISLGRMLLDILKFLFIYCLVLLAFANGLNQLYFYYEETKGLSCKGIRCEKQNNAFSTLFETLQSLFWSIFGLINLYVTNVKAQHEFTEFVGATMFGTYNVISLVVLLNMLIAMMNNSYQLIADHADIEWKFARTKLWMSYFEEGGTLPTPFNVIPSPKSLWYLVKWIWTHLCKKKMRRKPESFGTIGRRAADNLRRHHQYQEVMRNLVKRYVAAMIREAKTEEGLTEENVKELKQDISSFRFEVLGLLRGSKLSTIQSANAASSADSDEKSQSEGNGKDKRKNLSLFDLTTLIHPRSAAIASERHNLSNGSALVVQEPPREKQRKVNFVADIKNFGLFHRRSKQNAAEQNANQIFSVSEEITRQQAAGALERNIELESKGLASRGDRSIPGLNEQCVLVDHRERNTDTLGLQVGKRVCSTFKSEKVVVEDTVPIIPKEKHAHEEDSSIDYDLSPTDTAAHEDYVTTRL
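Assay system: HEK293 stable line with TRPC4beta plus mu-opioid receptor. Times: dye 45 min RT, read 110 s. Measured by: kinetic Fluo4 calcium fluorescence. Measure: B score of integrated ratio. Controls: assay buffer as low control, maximal DAMGO as high control.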
TRPC6 activator: activates the mouse TRPC6 cation channel; Q61143; 310,000 compounds, 0.13% hits; B-score at 10 µM; AID 2550; HEK293-TRPC6 membrane potential dye fluorescence; active compounds read high;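 active = B-score of the integrated fluorescence ratio above library mean plus 3 SD, and starting fluorescence ratio within library mean plus 5 SD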;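 note: higher score means more depolarization so channel activation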
TRPC4 inh: inhibitors of mouse TRPC4 channel; 300,000 compounds, 0.39% hits; B-score at 10 µM; Q9QUQ5; HEK293 TRPC4beta/mu-opioid, DAMGO-evoked Fluo4 calcium flux; active compounds read low; AID 2247;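 active = B-score over 3 SD under the library average, no early fluorescence shift, positive overall ratio signal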
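Assay system: HEK293 cells with stable TRPC4beta plus mu-opioid receptor expression; Probe or stimulus: DAMGO in two steps, submaximal then maximal; Dosing: single-point compound dosing; Measured by: Fluo4 calcium-dye fluorescence, kinetic read; Read-out basis: B score from integrated Fluo4 fluorescence ratio.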
TRPC4 potent: TRPC4 (mouse) allosteric potentiation; AID 2227; B-score at 10 µM; HEK293 TRPC4beta/mu-opioid, DAMGO EC20, Fluo-4 Ca2+ flux; active compounds read high; Q9QUQ5; 310,000 compounds, 0.42% hits;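 active = B-score of calcium response area above 5 SD of library B-scores, with initial fluorescence ratio within 5 SD of library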;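 note: B-score of integrated fluorescence ratio over time as area under calcium response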
TRPC6 inhibitor: inhibitors of mouse TRPC6 channel | HEK293-TRPC6, membrane potential dye, ACh-evoked depolarization; active compounds read low | B-score at 10 µM | 310,000 compounds, 1.1% hits;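 active = B-score under library mean minus 3 SD, initial fluorescence not abnormally high, positive integrated signal ratio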;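 note: B-score derived from integrated fluorescence ratio over the kinetic read; more negative B-score means stronger inhibition of depolarization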
TRPC4 spec 2: second check of whether TRPC6 inhibitors also affect mouse TRPC4. shares compounds with TRPC6 inhibitor. HEK293 TRPC4/MOR, membrane potential dye fluorescence; channel activated by saturating DAMGO dose. inhibition, % at 10 µM. 920 compounds, 42% hits;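 active = compounds whose fluorescence signal differed from control wells by over 3 SD, either direction, in both duplicate plates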
TRPC4 spec: selectivity of TRPC6 inhibitors: effect on mouse TRPC4. shares compounds with TRPC6 inhibitor. HEK293 TRPC4/mu-opioid, membrane potential fluorescence. activity change, negative = inhibition, % at 10 µM. 920 compounds, 61% hits. AID 2777;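 active = rise or fall in signal beyond 3 SD of buffer-only wells in both replicate plates, either sign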;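 note: integrated kinetic ratio of fluorescence range over baseline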
HEK293 MPD ctr 2-1: second counter-screen for TRPC6 inhibitors: parental HEK293 cells | shares compounds with TRPC6 inhibitor | parental HEK293 membrane potential dye fluorescence; maximal acetylcholine challenge after compound addition | signal change vs control, % at 10 µM | 920 compounds, 31% hits | AID 2779;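 active = membrane potential signal moving either way by over 3 SD of the maximum-effect control, in both duplicate plates, meaning non-specific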
HEK293 MPD ctr-1: checks TRPC6 inhibitor effects in parental HEK293 cells; shares compounds with TRPC6 inhibitor; parental HEK293 membrane potential dye fluorescence; membrane potential signal change, % at 10 µM; 920 compounds, 60% hits;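 active = membrane potential signal shifting up or down by more than 3 SD of buffer-only wells, on both duplicate plates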
HEK293 MPD ctr-2: parental HEK293 nonspecific activity of TRPC6 modulators; shares compounds with TRPC6 inhibitor; membrane potential dye fluorescence; membrane potential signal change, % at 10 µM; 2,400 compounds, 51% hits; AID 488924;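 active = membrane potential signal moves up or down beyond 5 SD from buffer-only wells, on both duplicate plates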
HEK293 MPD ctr 2-2: second check of TRPC6 modulator effects in parental HEK293 cells | inhibition, % at 10 µM | 2,400 compounds, 14% hits | shares compounds with TRPC6 inhibitor | membrane potential dye fluorescence; after compound, maximal acetylcholine stimulation;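 active = membrane potential signal drops by more than 5 SD from the mean control signal, in both duplicate plates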;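 note: plate controls were acetylcholine ECmax control wells for no effect and buffer only wells for full effect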
TRPC4/MOR mod: selectivity of TRPC6 modulators against mouse TRPC4. shares compounds with TRPC6 inhibitor. HEK293 TRPC4/mu-opioid, membrane potential fluorescence. percent change from control (negative = decrease, positive = increase), % at 10 µM. 2,400 compounds, 69% hits. AID 488927;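 active = membrane potential signal moved up or down beyond 5 SD of buffer control wells, in both duplicate plates, actives on both sides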;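 note: plate controls were assay buffer wells for no effect and DAMGO maximal-effect wells for full effect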
TRPC4/MOR inh 2: second selectivity test of TRPC6 modulators against mouse TRPC4; shares compounds with TRPC6 inhibitor; 2,400 compounds, 55% hits; HEK293 TRPC4/mu-opioid, membrane potential dye fluorescence; stimulated with maximal-effect DAMGO; inhibition, % at 10 µM;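 active = drop in membrane potential signal beyond 5 SD of the control wells in both duplicate plates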;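 note: TRPC4 counter screen for TRPC6 hits run under conditions tuned for TRPC6 not TRPC4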
TRPC6 inh conf: confirmation of mouse TRPC6 inhibitors | shares compounds with TRPC6 inhibitor | HEK293-TRPC6, membrane potential dye, ACh-evoked depolarization | inhibition, % at 10 µM | 3,300 compounds, 43% hits | AID 488960;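 active = fluorescence ratio falls more than 5 SD below the full-stimulation control mean, in both duplicate runs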;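 note: integrated fluorescence ratio of peak minus minimum over baseline after agonist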
TRPC6 act conf: confirmation of mouse TRPC6 activators. shares compounds with TRPC6 inhibitor. activation, % at 10 µM. HEK293-TRPC6 membrane potential dye fluorescence, FDSS. AID 488961. 2,800 compounds, 11% hits;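 active = ratio signal rise beyond 5 SD above unstimulated control wells' mean, seen in both duplicate runs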;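 note: plate controls were buffer EC0 wells for no effect and acetylcholine ECmax response for full effect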
* = called active by the depositor; i = inactive; x = no result shown; + = active, no number.

SMILES | TRPC4 agonist | TRPC6 activator | TRPC4 inh | TRPC4 potent | TRPC6 inhibitor | HEK293 MPD ctr-2 | HEK293 MPD ctr 2-2 | TRPC4/MOR mod | TRPC4/MOR inh 2 | TRPC6 inh conf | TRPC6 act conf | others
COc1ccc(/C=N/NC(=O)c2cccc3ccccc23)c(OC)c1OC | i | i | i | i | i | x | x | x | x | x | x
CC(C)(C)c1ccc(C(=O)N2CCC(NC(=O)c3ccccc3)CC2)cc1 | i | i | i | i | i | x | x | x | x | x | x
O=C1Nc2cc(C(=O)N3CCN(c4ccccc4F)CC3)ccc2NC1CSCc1ccccc1F (centres undefined) | i | i | i | i | i | x | x | x | x | x | x
O=C(CCCSc1nnc(-c2cccs2)n1CC1CCCO1)c1ccccc1 (centres undefined) | i | i | i | i | -5.18* | 186.5%* | i | 33.5%* | i | i | x
CCCNc1nc(-c2ccccc2)c(C(=O)OCC)cc1C#N | i | i | i | i | i | x | x | x | x | x | x
CCOC(=O)Cn1c(C)cc(=O)c2cccc(C)c21 | i | i | i | i | -7.7* | -270.0%* | i | -44.5%* | 39.5%* | i | i
CC(NC(=O)c1cc2cc(F)ccc2[nH]1)c1ccccc1 (centres undefined) | i | i | i | i | i | x | x | x | x | x | x
Cc1nn(CC(=O)O)c(C)c1Cl | i | i | i | i | -11.5* | i | i | i | i | i | i
O=C(NN=C1CCCC1)c1ccccc1[N+](=O)[O-] | i | i | i | i | -5.64* | i | i | 8.0%* | i | i | i
O=c1c2ccccc2[nH]c(=S)n1CCCN1CCC(Cc2ccccc2)CC1 | i | i | i | i | -5.91* | i | i | -10.5%* | 79.5%* | 56.5%* | i
C=CCc1cccc(OC)c1OCCOCCNCCO | i | i | i | i | i | x | x | x | x | x | x
COc1cccc(CN2CCN(C(=O)c3cccc(OC)c3)CC2)c1 | i | i | i | i | i | x | x | x | x | x | x
COC(=O)c1c(C(=O)OC)c(-c2cccc(Cl)c2)n2c1CS(=O)(=O)C2 | i | i | i | i | i | x | x | x | x | x | x
COc1cc(OC)c(NC(=O)CCNS(=O)(=O)c2ccc3c(c2)CC(C)N3C(C)=O)cc1Cl (centres undefined) | i | i | i | i | i | x | x | x | x | x | x
O=C(CN1C(=O)CCC1=O)Nc1cccc(NC(=O)CN2C(=O)CCC2=O)c1 | i | i | i | i | i | x | x | x | x | x | x
Cc1oc(-c2ccccc2F)nc1CS(=O)CC(=O)NC1CC1 (centres undefined) | i | i | i | i | i | x | x | x | x | x | x
CN1CCN(c2ccc(NC(=O)c3ccc(Cl)cc3Cl)cc2)CC1 | i | i | i | i | -5.93* | i | i | i | i | i | i
O=C(NC1CCCC1)c1noc2c1CCCCC2 | i | i | i | i | -7.99* | x | x | x | x | i | i | TRPC4 spec 2=i;TRPC4 spec=i;HEK293 MPD ctr 2-1=i;HEK293 MPD ctr-1=i
CC(C)(C)c1[nH]nc2c1C(C1C=CCCC1)C(C#N)=C(N)O2 (centres undefined) | i | i | i | i | i | x | x | x | x | x | x
CCOc1ccc(NC(=O)CN(C)C(=O)CCCOc2ccc(Cl)c(C)c2)cc1OCC | i | i | i | i | i | x | x | x | x | x | x
FC(F)Sc1ccc(-n2cc(-c3ccc(Cl)cc3)[n+]3c2CCC3)cc1 | i | i | i | i | -7* | x | x | x | x | 52.9%* | i | TRPC4 spec 2=i;TRPC4 spec=-13.7%*;HEK293 MPD ctr 2-1=-39.5%*;HEK293 MPD ctr-1=-215.5%*
COc1ccc(Nc2c3c(nc4ccccc24)CCCC3)cc1OC | i | i | i | i | -6.05* | i | i | i | 43.5%* | i | i
CC(=O)c1cc(F)c(N2CCN(C(=O)COc3ccc(F)cc3)CC2)cc1C | i | i | i | i | -5.66* | i | i | 10.0%* | i | i | i
O=C1CC(=O)N2N=C(c3ccc([N+](=O)[O-])cc3)SC2=N1 | i | i | i | i | i | x | x | x | x | x | x
CN1CCN(c2ccc([N+](=O)[O-])cc2NC(=O)c2ccccc2)CC1 | i | i | i | i | -6.4* | -323.0%* | i | -50.5%* | 35.5%* | i | i
O=C(NC1CCS(=O)(=O)C1)c1cccs1 (centres undefined) | i | i | i | i | i | x | x | x | x | x | x
COc1ccccc1OCC(=O)NCCS(=O)(=O)N1CCN(c2ccc(F)cc2)CC1 | i | i | i | i | -5.42* | i | i | i | i | i | i
CC/C(=C\c1oc2cc3ccccc3cc2[n+]1CC)Nc1ccccc1 | i | i | i | i | -5.1* | i | i | i | 79.5%* | 59.0%* | i
Cc1cc(NCCO)c2cc(O)ccc2n1 | i | i | i | i | -7.85* | -251.5%* | i | -47.0%* | 38.0%* | 53.5%* | i
